Activity calls are given as the source filed them. No cut-off for these calls is given here.
Legend:
[1] = system: Staphylococcus aureus; assay: Induction of cytoplasmic membrane depolarization in Staphylococcus aureus ATCC 29213 at 20 ug/ml measured every 2 mins for 12 mins by diSC35 staining based fluorescence assay; type: functional, organism-based
In short: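 Mid-log cells (4–6 h) pelleted, washed and resuspended (~10^8 CFU/mL) in PBS for S. aureus, or in 5 mM HEPES, 5 mM glucose and 100 mM KCl (1:1:1) for E. coli. Preloaded with diSC35 (10 µM, 50 µL), 30 min for S. aureus and 40 min plus EDTA (200 µM, 50 µL) for E. coli. Baseline read 8 min (ex 622/em 670 nm), then compound added to 20 µg/mL final and read every 2 min for 12 min. Water control.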

[2] = system: Klebsiella pneumoniae; assay: Antibacterial activity against carbapenemase-producing Klebsiella pneumoniae isolate K10 after 16 to 20 hrs by broth microdilution method; type: functional
In short: (§1)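 Broth microdilution per CLSI in cation-adjusted Mueller-Hinton broth; 4-6 h cultures (~10⁸ CFU/mL) diluted to ~10⁶ CFU/mL and mixed 1:1 with twofold dilutions of water-dissolved compound (256 to 0.5 µg/mL). Incubated 16-20 h at 37 °C; MIC read visually. Each concentration run in duplicate, whole experiment repeated at least twice. MRSA, KPC and NDM-1 strains were clinical isolates.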

[3] = system: Salmonella enterica; assay: Antibacterial activity against Salmonella enterica after 16 to 20 hrs by broth microdilution method; type: functional; in short: as §1
[4] = system: Staphylococcus aureus; assay: Bactericidal activity against methicillin-resistant Staphylococcus aureus after 20 to 24 hrs by broth microdilution method; type: functional
In short: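 For MBC, 20 µL from wells of the broth microdilution MIC plate showing little or no turbidity was plated on agar and incubated 20-24 h at 37 °C. MBC was the lowest concentration giving no colonies.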

[5] = system: Staphylococcus aureus; assay: Antibacterial activity against methicillin-resistant Staphylococcus aureus isolate M4 after 16 to 20 hrs by broth microdilution method; type: functional
In short: (§2)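 CLSI broth microdilution in cation-adjusted Mueller-Hinton broth. A 4-6 h culture was diluted to about 10⁶ CFU/mL and mixed 1:1 with twofold compound dilutions (256–0.5 µg/mL before mixing) prepared from aqueous stocks. Plates were incubated at 37 °C for 16-20 h. Each concentration was tested in duplicate, and the experiment was repeated at least twice.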

[6] = system: Staphylococcus aureus; assay: Antibacterial activity against methicillin-resistant Staphylococcus aureus isolate M9 after 16 to 20 hrs by broth microdilution method; type: functional; in short: as §2
[7] = system: Enterobacteriaceae; assay: Antibacterial activity against NDM-1-producing Enterobacteriaceae isolate N5 after 16 to 20 hrs by broth microdilution method; type: functional; in short: as §1
[8] = system: Enterobacteriaceae; assay: Antibacterial activity against NDM-1-producing Enterobacteriaceae after 16 to 20 hrs by broth microdilution method; type: functional; in short: as §1
[9] = system: Staphylococcus aureus; assay: Antibacterial activity against methicillin-resistant Staphylococcus aureus isolate M3 after 16 to 20 hrs by broth microdilution method; type: functional; in short: as §2
[10] = system: Klebsiella pneumoniae; assay: Antibacterial activity against carbapenemase-producing Klebsiella pneumoniae isolate K6 after 16 to 20 hrs by broth microdilution method; type: functional; in short: as §1
[11] = system: Enterobacteriaceae; assay: Antibacterial activity against NDM-1-producing Enterobacteriaceae isolate N2 after 16 to 20 hrs by broth microdilution method; type: functional; in short: as §1
[12] = system: Escherichia coli; assay: Induction of inner membrane permeabilization in Escherichia coli ATCC 25922 at 20 ug/ml measured every 2 mins for 12 mins by propidium iodide staining based fluorescence assay; type: functional, organism-based
In short: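 Mid-log cells (~10^8 CFU/mL) pre-incubated with propidium iodide (10 µM, 50 µL), 30 min for S. aureus and 40 min for E. coli. Fluorescence (ex 535/em 617 nm) read for 8 min, then compound added to 20 µg/mL final and monitored every 2 min for 12 min. Water-treated control.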

[13] = system: Klebsiella pneumoniae; assay: Antibacterial activity against carbapenemase-producing Klebsiella pneumoniae isolate K2 after 16 to 20 hrs by broth microdilution method; type: functional; in short: as §1
[14] = system: Staphylococcus aureus; assay: Ratio of MBC for methicillin-resistant Staphylococcus aureus in presence of 50% serum to MBC for methicillin-resistant Staphylococcus aureus; type: functional
In short: (§3)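 MRSA at 10⁵ CFU/mL in 50% Mueller-Hinton broth plus 50% sheep serum, plasma or defibrinated whole blood. Serum and plasma were separated by centrifugation at 3,500 rpm for 10 min. Aqueous compound dilutions (512–4 µg/mL before mixing) were combined 1:3 with the suspension and incubated 20-24 h at 37 °C. Wells were plated on Mueller-Hinton agar for a further 20-24 h; MBC was taken as no colonies.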

[15] = system: Klebsiella pneumoniae; assay: Antibacterial activity against carbapenemase-producing Klebsiella pneumoniae isolate K7 after 16 to 20 hrs by broth microdilution method; type: functional; in short: as §1
[16] = system: Klebsiella pneumoniae; assay: Antibacterial activity against carbapenemase-producing Klebsiella pneumoniae isolate K3 after 16 to 20 hrs by broth microdilution method; type: functional; in short: as §1
[17] = system: Staphylococcus aureus; assay: Antibacterial activity against methicillin-resistant Staphylococcus aureus after 16 to 20 hrs by broth microdilution method; type: functional; in short: as §2
[18] = system: Staphylococcus aureus; assay: Bactericidal activity against Staphylococcus aureus after 20 to 24 hrs using compounds preincubated with 50% plasma for 3 to 6 hrs by broth microdilution method
[19] = system: Escherichia coli; assay: Antibacterial activity against Escherichia coli ATCC 25922 after 16 to 20 hrs by broth microdilution method; type: functional; in short: as §1
[20] = system: Staphylococcus aureus; assay: Antibacterial activity against methicillin-resistant Staphylococcus aureus isolate M8 after 16 to 20 hrs by broth microdilution method; type: functional; in short: as §2
[21] = system: Staphylococcus aureus; assay: Bactericidal activity against methicillin-resistant Staphylococcus aureus after 20 to 24 hrs in presence of 50% blood by broth microdilution method; type: functional, organism-based; in short: as §3
[22] = system: Staphylococcus aureus; assay: Antibacterial activity against methicillin-resistant Staphylococcus aureus isolate M1 after 16 to 20 hrs by broth microdilution method; type: functional; in short: as §2
[23] = system: Staphylococcus aureus; assay: Antibacterial activity against Staphylococcus aureus ATCC 29213 after 16 to 20 hrs by broth microdilution method; type: functional; in short: as §2
[24] = system: Staphylococcus aureus; assay: Ratio of MBC for methicillin-resistant Staphylococcus aureus in presence of 50% blood to MBC for methicillin-resistant Staphylococcus aureus; type: functional; in short: as §3
[25] = system: Klebsiella pneumoniae; assay: Antibacterial activity against carbapenemase-producing Klebsiella pneumoniae after 16 to 20 hrs by broth microdilution method; type: functional; in short: as §1
[26] = system: Klebsiella pneumoniae; assay: Antibacterial activity against carbapenemase-producing Klebsiella pneumoniae isolate K4 after 16 to 20 hrs by broth microdilution method; type: functional; in short: as §1
[27] = system: Enterobacteriaceae; assay: Antibacterial activity against NDM-1-producing Enterobacteriaceae isolate N6 after 16 to 20 hrs by broth microdilution method; type: functional; in short: as §1
[28] = system: Staphylococcus aureus; assay: Antibacterial activity against methicillin-resistant Staphylococcus aureus isolate M5 after 16 to 20 hrs by broth microdilution method; type: functional; in short: as §2
[29] = Hemolytic activity in sheep RBC after 1 hr; type: ADME, cell-based, Ovis aries, Erythrocyte; conditions: sheep red blood cells (erythrocytes)
In short: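 Sheep RBCs suspended at 5% in PBS; 150 µL added to 50 µL compound dilutions (5120 to 10 µg/mL series). Incubated 1 h at 37 °C, then centrifuged; supernatant absorbance read at 540 nm. Lysis (%) = (A−A0)/(Atotal−A0)×100, with untreated 5% RBC as A0 and 0.1% Triton X-100 as total.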

[30] = system: Staphylococcus aureus; assay: Antibacterial activity against methicillin-resistant Staphylococcus aureus isolate M7 after 16 to 20 hrs by broth microdilution method; type: functional; in short: as §2
[31] = system: Enterobacteriaceae; assay: Antibacterial activity against NDM-1-producing Enterobacteriaceae isolate N3 after 16 to 20 hrs by broth microdilution method; type: functional; in short: as §1
[32] = system: Enterobacteriaceae; assay: Antibacterial activity against NDM-1-producing Enterobacteriaceae isolate N8 after 16 to 20 hrs by broth microdilution method; type: functional; in short: as §1
[33] = system: Enterobacteriaceae; assay: Antibacterial activity against NDM-1-producing Enterobacteriaceae isolate N9 after 16 to 20 hrs by broth microdilution method; type: functional; in short: as §1

Compound	Activity [1]	MIC [2] [µg/mL]	MIC [3] [µg/mL]	MBC [4] [µg/mL]	MIC [5] [µg/mL]	MIC [6] [µg/mL]	MIC [7] [µg/mL]	MIC [8] [µg/mL]	MIC [9] [µg/mL]	MIC [10] [µg/mL]	MIC [11] [µg/mL]	Activity [12]	MIC [13] [µg/mL]	Ratio [14]	MIC [15] [µg/mL]	MIC [16] [µg/mL]	MIC [17] [µg/mL]	MBC [18] [µg/mL]	MIC [19] [µg/mL]	MIC [20] [µg/mL]	other results
CCCCCCCCCN(CCCCCCCCC)C(=O)[C@@H](N)CCCN=C(N)N.Cl.Cl.Cl	Active	4	4	4 to 8	1	2	4	4	1	4	4	Active	4	1 - 2	4	4	2	16	2	2	Activity [21]: inactive; MIC [22]: 2 µg/mL; MIC [23]: 1 µg/mL; Ratio [24]: 8 - 16; MIC [25]: 4 µg/mL; MIC [26]: 2 µg/mL; MIC [27]: 4 µg/mL; MIC [28]: 2 µg/mL; HC50 at 1 h [29]: 119 µg/mL; MIC [30]: 2 µg/mL; MIC [31]: 4 µg/mL; MIC [32]: 2 µg/mL; MIC [33]: 4 µg/mL
CCCCCCCCCCN(CCCCCCCCCC)C(=O)[C@@H](N)CCCCN.Cl.Cl	Active	4	2	4 to 8	2	1	4	4	2	4	4	Active	4	1 - 2	4	4	1	16	2	1	Activity [21]: inactive; MIC [22]: 1 µg/mL; MIC [23]: 4 µg/mL; Ratio [24]: 8 - 16; MIC [25]: 2 µg/mL; MIC [26]: 4 µg/mL; MIC [27]: 4 µg/mL; MIC [28]: 2 µg/mL; HC50 at 1 h [29]: 98 µg/mL; MIC [30]: 1 µg/mL; MIC [31]: 4 µg/mL; MIC [32]: 4 µg/mL; MIC [33]: 4 µg/mL
CCCCCCCCN(CCCCCCCC)C(=O)[C@@H](N)CCCCN.Cl.Cl	Active	2	4	4 to 8	1	1	4	4	1	2	8	Active	2	1 - 2	2	2	0.5	16	2	1	Activity [21]: inactive; MIC [22]: 1 µg/mL; MIC [23]: 2 µg/mL; Ratio [24]: 8 - 16; MIC [25]: 1 µg/mL; MIC [26]: 2 µg/mL; MIC [27]: 4 µg/mL; MIC [28]: 1 µg/mL; HC50 at 1 h [29]: 225 µg/mL; MIC [30]: 0.5 µg/mL; MIC [31]: 8 µg/mL; MIC [32]: 8 µg/mL; MIC [33]: 8 µg/mL

From ChEMBL document CHEMBL4130549, “Synthesis and bioactivities study of new antibacterial peptide mimics: The dialkyl cationic amphiphiles” (Eur J Med Chem, 2018)
